UBC13 polyUb – blocks human UBC13 polyubiquitin chain formation; TR-FRET; inhibition, % at 20 µM; 330,000 tested, 0.47% active; AID 485273; in the data active = inhibition above about 45%, passing the limit was not always enough; inconclusive = no clear call, values can overlap the other calls
Neddylation inh – cullin neddylation inhibition; P61081+Q13564; calls only at 25 µM; 360,000 tested, 0.58% active; TR-FRET cullin neddylation, biochemical; in the data active = inhibition above about 36%
Target sequence (P61081 whole entry, looked up): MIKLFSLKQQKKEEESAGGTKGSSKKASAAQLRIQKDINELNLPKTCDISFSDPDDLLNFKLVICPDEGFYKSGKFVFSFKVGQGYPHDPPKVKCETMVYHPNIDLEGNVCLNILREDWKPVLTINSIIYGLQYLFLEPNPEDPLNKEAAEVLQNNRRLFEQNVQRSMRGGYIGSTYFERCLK
Target sequence (Q13564 whole entry, looked up): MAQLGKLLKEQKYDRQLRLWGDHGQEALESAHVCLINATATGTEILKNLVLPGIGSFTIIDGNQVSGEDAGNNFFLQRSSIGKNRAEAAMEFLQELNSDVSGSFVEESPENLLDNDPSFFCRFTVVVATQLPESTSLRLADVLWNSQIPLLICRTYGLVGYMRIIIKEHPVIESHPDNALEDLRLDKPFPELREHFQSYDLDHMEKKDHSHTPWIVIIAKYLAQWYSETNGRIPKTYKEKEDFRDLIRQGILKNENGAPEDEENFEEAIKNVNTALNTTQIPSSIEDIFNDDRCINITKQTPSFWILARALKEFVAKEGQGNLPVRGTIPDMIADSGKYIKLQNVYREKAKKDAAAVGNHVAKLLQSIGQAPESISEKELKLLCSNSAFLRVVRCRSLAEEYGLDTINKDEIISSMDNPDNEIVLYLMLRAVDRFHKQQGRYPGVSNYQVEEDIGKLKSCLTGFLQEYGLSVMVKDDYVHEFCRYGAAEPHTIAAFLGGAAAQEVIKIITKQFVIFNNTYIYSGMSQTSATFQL
DNA FID counter – counter-screen for HCV NS3 helicase inhibitors: DNA intercalator displacement; DNA fluorescent intercalator displacement, fluorescence; inhibition, % at 7.9 µM; 290,000 tested, 0.17% active; AID 1845; in the data active = inhibition above about 37%;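 note: 0% = vehicle and 100% = reference compound; higher means more ethidium bromide displaced from hairpin DNA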
Apaf1 inhib – human Apaf-1 inhibition. O14727. reconstituted apoptosome caspase-3 activity, DEVD-Rh110 fluorescence. inhibition, % at 20 µM. 330,000 tested, 0.71% active; active = inhibition of at least 40% at 20 µM;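 note: plate controls were DMSO wells for no effect and DEVD-CHO caspase inhibitor wells for full effect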
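Material: cell-free apoptosome with Apaf-1, procaspase-3 and caspase-9; Buffer or medium: Hepes pH 7.5 with detergent and BSA; Reagent: cytochrome c trigger plus (Z-DEVD)2-Rh110 caspase-3 substrate; Times: compound with Apaf-1, dATP, procaspase-3 30 min, then 50 min reaction, room temperature; Technique: Rh110 fluorescence intensity.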
RAD54 branch – blocks human RAD54 Holliday junction branch migration | 360,000 tested, 0.14% active | inhibition, % at 10.4 µM | Q92698 | FAM/BHQ fluorescence | AID 602329;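 active = mean normalized replicate activity at least 40 and at least half of replicates scoring 40 or more; inconclusive = only one of the two criteria met; inactive = mean below 40 and under half of replicates reaching 40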;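 note: 0% = median of neutral control wells and 100% = median of positive control wells; inhibitors cause a drop in the FAM fluorescence signal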
RAD52 anneal inh – blocks human RAD52 DNA annealing. P43351. recombinant RAD52 DNA annealing, FRET fluorescence. inhibition, % at 18.7 µM. 360,000 tested, 0.46% active. AID 651710;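 active = every replicate showing at least 50% inhibition; inconclusive = mean inhibition at least 50% but not in every replicate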
Casp3 UBC13 ctr – caspase-3 inhibition (UBC13 counter-screen) | Recombinant caspase-3, Caspase-Glo 3/7 luminescence, 60 min | shares compounds with UBC13 polyUb | 1,400 tested, 4% active | inhibition, % at 20 µM;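 active = mean inhibition across replicates above about 26%, limit read from the data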;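 note: plate controls were DMSO with caspase-3 for no effect and DMSO wells lacking enzyme for full effect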
UBC13 confirm – confirmation of human UBC13 polyubiquitin inhibitors; UBC13 polyubiquitination, TR-FRET, biochemical; inhibition, % at 10 µM; shares compounds with UBC13 polyUb; 1,400 tested, 68% active; in the data active = inhibition above about 45%; inconclusive = no clear call, values can overlap the other calls
Apaf-1 inh conf2 – confirmation of Apaf-1 inhibitors | shares compounds with Apaf1 inhib | reconstituted apoptosome, caspase-3 DEVD-Rh110 fluorescence | inhibition, % at 20 µM | 1,800 tested, 25% active | AID 504614;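 active = mean inhibition of at least 40% at 20 µM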;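 note: plate controls were DMSO wells for no effect and DEVD-CHO caspase inhibitor control wells for full effect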
Rh110 quench – interferes with Rh110 fluorescence, flagging false Apaf-1 inhibitors | shares compounds with Apaf1 inhib | Rh110 fluorescence interference, quenched caspase reaction | activation (fluorescence interference), % at 20 µM | 1,800 tested, under 10 active;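 active = signal rise of 40% or more at 20 µM, treated as a fluorescence artifact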
Apaf1 inh interf – Apaf-1 inhibitor counter-screen fluorescence artifact; shares compounds with Apaf1 inhib; fluorescence interference counterscreen, Apaf-1 assay format; IC50, µM; 460 tested, under 10 active; call rule not given here
DNA binder FP – DNA binding artifact in RAD52 counter-screen; Salmon sperm DNA/acridine orange FP displacement; shares compounds with RAD52 anneal inh; AID 652128; 1,000 tested, 8% active; AC50, µM;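 active = fitted half-maximal concentration for signal loss at or below twice the highest dose tested, in every separate run, actives reach about 64 µM in these data; inconclusive = runs disagree, or flat partial signal loss, or poor fit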
Active calls of the source: *; i = inactive; ? = inconclusive; / = no result given. Compounds with a hit are over-represented: about 1.6% of the library has one in this group of screens.

SMILES | UBC13 polyUb | Neddylation inh | DNA FID counter | Apaf1 inhib | RAD54 branch | RAD52 anneal inh | Casp3 UBC13 ctr | UBC13 confirm | DNA binder FP | others
Cc1ccc2nc(-c3ccc(NC(=S)NC4CC(C)(C)NC(C)(C)C4)cc3)sc2c1 | 91* | i | 29 | 50* | 35 | 95* | 11 | 96* | i | Apaf-1 inh conf2=42*;Rh110 quench=10;Apaf1 inh interf=>100
CN(C(=O)COC(=O)c1cc([N+](=O)[O-])ccc1N1CCCC1)C1CCS(=O)(=O)C1 (stereo not given) | -17 | i | -5 | 5 | / | -16 | / | / | /
CCN1CCN(S(=O)(=O)c2ccc(Cl)c(C(=O)N(C)Cc3cccs3)c2)CC1 | 49* | i | / | 58* | 3 | 15 | -3 | 55* | / | Apaf-1 inh conf2=31;Rh110 quench=1
O=C(NCC1CCCCC1)C1(CC2CC(c3ccc(Cl)cc3)=NO2)CCNCC1 (stereo not given) | 46* | i | 15 | 14 | 11 | 67* | 3 | 47* | i
C#CCOCCOCCOCCNc1nc(N2CCN(C(=O)[C@H](CCCCN)n3cc([C@@H](N)[C@H](C)CC)nn3)CC2)nc(N2CCN(C(=O)[C@H](CCCCN)n3cc([C@@H](N)CC(N)=O)nn3)CC2)n1 | 99* | i | / | 44* | -20 | 54* | -1 | 107* | i | Apaf-1 inh conf2=0;Rh110 quench=-3
O=C(c1ccc(-c2cc(O)c3ncccc3c2)cc1)N1CCNCC1 | 114* | i | / | 18 | 22 | 101* | -4 | 117* | i
Cc1noc(C)c1NC(=O)N(C)C[C@H]1Oc2cc(C#CCC3CCCC3)ccc2S(=O)(=O)N([C@@H](C)CO)C[C@@H]1C | / | / | / | / | -3 | 5 | / | / | /
CCCCCc1ccc(OCCCC[n+]2ccc(C)cc2)c(CCCCC)c1 | 42 | i | 37* | 56* | / | 66* | / | / | i | Apaf-1 inh conf2=37;Rh110 quench=12
Cc1ccc(C(=O)N/C(=C\c2ccc(-c3cccc([N+](=O)[O-])c3)o2)C(=O)NCCCN(C)C)cc1 | 48* | i | 31 | 1 | 19 | 67* | -2 | 63* | i
Cc1ccc(C)c(OCC(O)CN2CCN(CCN3C(=O)c4cccc5cccc(c45)C3=O)CC2)c1 (stereo not given) | 84* | i | 16 | 19 | / | 99* | 3 | 101* | i
N=C(N)c1ccc(/C=C/c2ccc(C(=N)N)cc2O)cc1 | 84* | i | 53* | -31 | / | 97* | 0 | 110* | i
Cc1cccc(S(=O)(=O)Nc2nc3ccccc3nc2NCC2CCCO2)c1 (stereo not given) | 21 | i | -45 | -17 | 7 | -9 | / | / | /
Cc1ccc(OCC(=O)NNC(=S)NC(=O)C2CCCCC2)c(C)c1 | -4 | i | -26 | 10 | 8 | / | / | / | /
Oc1ccc(C[C@@H]2CNCCN2CCC23CC4CC(CC(C4)C2)C3)cc1 | 58* | i | / | 47* | 1 | -15 | -3 | 25 | / | Apaf-1 inh conf2=2;Rh110 quench=5
Cc1cccc(CN2C(=O)/C(=C\c3ccc(C(=O)NCCN4CCOCC4)cc3)Sc3ccccc32)c1 | 27 | i | -2 | 16 | -1 | / | / | / | /
C#CCOCCOCCOCCNc1nc(N2CCN(C(=O)CCCCCCCCCCNC(=O)Cn3cc(CCCCCN)nn3)CC2)nc(N2CCN(C(=O)CCCCCCCCCCNC(=O)[C@H]([C@@H](C)CC)n3cc(CCCCCN)nn3)CC2)n1 | 124* | i | / | 74* | 13 | / | -2 | 123* | / | Apaf-1 inh conf2=58*;Rh110 quench=5;Apaf1 inh interf=>100
O=C(C[C@H]1CC[C@H](NS(=O)(=O)c2ccc(F)cc2)[C@H](CO)O1)NCc1ccccc1F | / | / | / | / | / | -1 | / | / | /
CCN1CCN(CCNC(=O)c2ccc3nc(-c4cccc(C)c4)c(-c4cccc(C)c4)nc3c2)CC1 | 54* | / | 31 | 47* | 9 | 68* | -2 | 84* | i
NC(=O)c1nsc(C(=O)N(c2ccc(F)cc2)C(C(=O)NCC2CCCO2)c2ccc3ncccc3c2)c1N (stereo not given) | 28 | / | -46 | 16 | -10 | -27 | / | / | /
COc1cccc(/C=C2/Sc3ccc(C(=O)NCCN4CCCC4)cc3NC2=O)c1 | 50* | i | 30 | 24 | 41 | 92* | -2 | 74* | i
CO[C@H]1CN(C)C(=O)c2ccc(NC(=O)C3CCOCC3)cc2OC[C@H](C)N(C(=O)c2ccccc2)C[C@H]1C | / | / | / | / | -2 | -6 | / | / | /
CNC(=O)C[C@H]1CC[C@@H]2[C@@H](COc3ccc(NC(=O)c4cccs4)cc3C(=O)N2C)O1 | / | / | / | / | -4 | / | / | / | /
CN(C)CCn1cnc2c(c1=N)C(c1ccccc1)c1ccc3ccccc3c1O2 (stereo not given) | 48* | i | 35 | 26 | 17 | -21 | 1 | 56* | i
COc1ccc(NS(=O)(=O)c2cc(C(=O)N3CCC3)ccc2C)cc1 | 71* | i | / | 48* | 5 | -10 | 3 | 77* | / | Apaf-1 inh conf2=13;Rh110 quench=4
O=S(=O)(Nc1ccc(N2CCOCC2)cc1)c1cccs1 | 5 | i | 5 | -6 | -7 | 17 | / | / | /
CO[C@@H]1CN(C)C(=O)c2cc(NC(=O)C3CCC3)ccc2OC[C@@H](C)N(C(=O)c2ccccc2)C[C@H]1C | / | / | / | / | -9 | -1 | / | / | /
CC(C)NC(=O)N(C)C[C@@H]1Oc2ccc(NC(=O)Nc3ccc4c(c3)OCO4)cc2CC(=O)N([C@H](C)CO)C[C@H]1C | / | / | / | / | 1 | -3 | / | / | /
Cc1ccc(C(=O)NCCN2C3=NC[C@@H](Cc4ccccc4)N3C[C@H]2Cc2ccc(O)cc2)cc1Br | 104* | i | 22 | 32 | 0 | 49 | -3 | 93* | i
CCc1c(-c2ccccc2)ncn1Cc1cccc(-c2ccccc2)c1 | / | i | / | / | / | -14 | / | / | /
NCc1cc2c3c(c1)CCCN3CCC2 | 54* | i | 31 | -15 | 55* | 80* | -2 | 19 | ?

Screening data from PubChem.
